{"source": "paper PMC8667933", "about": "(Journal of Enzyme Inhibition and Medicinal Chemistry, 2021)", "key": {"ERRα": {"target": "T1, ERRα (Homo sapiens, UniProt P11474)", "T1 sequence (P11474 193-421 limits assumed)": "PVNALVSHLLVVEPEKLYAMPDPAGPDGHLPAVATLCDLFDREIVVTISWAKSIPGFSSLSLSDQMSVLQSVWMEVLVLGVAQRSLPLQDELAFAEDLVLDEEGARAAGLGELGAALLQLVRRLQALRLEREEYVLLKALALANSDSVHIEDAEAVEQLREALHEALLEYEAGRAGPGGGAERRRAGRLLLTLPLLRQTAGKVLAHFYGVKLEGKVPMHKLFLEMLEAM", "assay": "ERRα functional assay: mammalian two-hybrid reporter gene assay", "format": "cell-based"}, "HCC-1937": {"tested_on": "HCC-1937", "assay": "CCK-8 cell viability assay, HCC-1937", "format": "cell-based, human", "settings": "for suppression of cell proliferation: HCC-1937, 10 μM, CCK-8", "in_short": "(§1)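 Log-phase cells seeded in 96-well plates and incubated overnight, then exposed to test compound or vehicle. Viability runs: 1, 3 and 10 μM for 24 h and 48 h. IC50: a range of concentrations for 24 h. Proliferation read by CCK-8 per kit procedure. Mean ± SEM of n = 3; two-tailed unpaired t-test vs vehicle.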"}, "[1]": {"tested_on": "MDA-MB-231 xenograft tumour", "assay": "Breast cancer xenografts in nude mice", "format": "in vivo, BALB/c nude mice", "settings": "30 mg/kg every other day, intraperitoneally, 30 days", "in_short": "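6-week-old BALB/c nude mice were implanted subcutaneously with 2 × 10^6 MDA-MB-231 cells each. Dosing began once tumours averaged >100 mm3: i.p. 30 mg/kg every other day for 30 days in 0.9% saline with 0.5% 2-phenylethanol and 1.5% Tween 80, vehicle-only controls. Tumours measured every 5 days, V = length × width² × 0.5; body weight every 10 days. n = 6, mean ± SEM, two-tailed unpaired t-test vs vehicle.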"}, "MDA-MB-231 [2]": {"tested_on": "MDA-MB-231", "assay": "Colony formation assay, MDA-MB-231", "format": "cell-based, human", "in_short": "(§2)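 1 × 10^3 cells/well plated in 6-well plates and cultured overnight. Medium then replaced with vehicle or test compound at 0.3 or 1 μM. Exposure is 7 days per legend and 2 weeks (until colonies visible) per methods. Colonies washed with PBS, fixed in 4% paraformaldehyde, stained 30 min with 0.1% crystal violet, imaged and counted. n = 3, mean ± SEM, unpaired t-test.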"}, "ERRα LBD": {"target": "T2, ERRα LBD (Homo sapiens, UniProt P11474)", "T2 sequence (P11474 193-421 limits assumed)": "T1 sequence (P11474 193-421 limits assumed)", "assay": "TR-FRET co-activator assay", "format": "binding"}, "MCF-7 [3]": {"tested_on": "MCF-7", "assay": "CCK-8 cell viability assay, MCF-7", "format": "cell-based, human", "settings": "for suppression of cell proliferation: MCF-7, 10 μM, CCK-8", "in_short": "as §1"}, "[4]": {"assay": "Body weight and overt toxicity in xenograft mice", "format": "in vivo, BALB/c nude mice", "settings": "30 mg/kg every other day, intraperitoneally, vs control group"}, "[5]": {"tested_on": "MDA-MB-231 cells with ERRα knock-down", "assay": "Viability of MDA-MB-231 cells after ERRα knock-down", "format": "cell-based, human", "settings": "siRNA (legend: shERRα vs shCtrl)"}, "[6]": {"tested_on": "ERRα-regulated target genes (PGC-1α, PDK4, osteopontin, pS2)", "assay": "Quantitative RT-PCR of ERRα-regulated target genes in MDA-MB-231 cells", "format": "cell-based, human", "settings": "high-dose 3 μM, 24 h", "in_short": "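MDA-MB-231 cells exposed 24 h to 0.1% DMSO or test compound at 1 or 3 μM. Total RNA isolated with Trizol, reverse-transcribed, and analysed by real-time PCR for PGC-1α, PDK4, osteopontin (SPP1) and pS2 (TFF1) mRNA. Mean ± SEM of n = 3; two-tailed unpaired t-test vs vehicle.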"}, "MDA-MB-231 [7]": {"tested_on": "MDA-MB-231", "assay": "Transwell invasion assay", "format": "cell-based, human", "settings": "24 h"}, "MCF-7 [8]": {"tested_on": "MCF-7", "assay": "Colony formation assay, MCF-7", "format": "cell-based, human", "settings": "MCF-7, high-dose 1 μM", "in_short": "as §2"}, "MCF-7 [9]": {"tested_on": "MCF-7", "assay": "Transwell invasion assay", "format": "cell-based, human", "settings": "MCF-7, high-dose (3 μM), 24 h"}, "MDA-MB-231 [10]": {"tested_on": "MDA-MB-231", "assay": "CCK-8 cell viability assay, MDA-MB-231", "format": "cell-based, human", "settings": "for suppression of cell proliferation: MDA-MB-231, 10 μM, CCK-8", "in_short": "as §1"}, "[11]": {"tested_on": "MCF-7 and MDA-MB-231 cells", "assay": "Transwell migration assay", "format": "cell-based, human", "settings": "24 h"}}}
{"compound": "O=[N+]([O-])c1ccc(S(=O)(=O)Nc2ccccc2Oc2ccccc2)cc1", "note": "[compound 8, 4-Nitro-N-(2-phenoxyphenyl)benzenesulfonamide]", "values": [{"measurement": "IC50", "setting": "ERRα", "result": 1.76, "unit": "µM"}]}
{"compound": "O=[N+]([O-])c1ccc(S(=O)(=O)Nc2ccccc2Oc2ccc(Cl)cc2)cc1", "note": "[compound 9, N-(2–(4-chlorophenoxy)phenyl)-4-nitrobenzenesulfonamide]", "values": [{"measurement": "IC50", "setting": "ERRα", "result": 2.02, "unit": "µM"}]}
{"compound": "Cc1ccc(Oc2ccccc2NS(=O)(=O)c2ccc([N+](=O)[O-])cc2)cc1", "note": "[compound 10, 4-Nitro-N-(2-(p-tolyloxy)phenyl)benzenesulfonamide]", "values": [{"measurement": "IC50", "setting": "ERRα", "result": 1.23, "unit": "µM"}, {"measurement": "inhibiting activity relative to compound 14", "setting": "ERRα; ratio of IC50 values, compound 10 vs compound 14", "result": 1.5, "unit": "times"}]}
{"compound": "COc1ccc(Oc2ccccc2NS(=O)(=O)c2ccc([N+](=O)[O-])cc2)cc1", "note": "[compound 11, N-(2–(4-methoxyphenoxy)phenyl)-4-nitrobenzenesulfonamide]", "values": [{"measurement": "IC50", "setting": "ERRα", "result": 0.8, "unit": "µM"}, {"measurement": "fold more active than compound 10", "setting": "ERRα; ratio of IC50 values, compound 11 vs compound 10", "result": 1.5, "unit": "fold"}, {"measurement": "suppression of cell proliferation", "setting": "HCC-1937; 24 h", "result": 31.0, "unit": "%"}, {"measurement": "suppression of cell proliferation", "setting": "HCC-1937; 48 h", "result": 38.0, "unit": "%"}, {"measurement": "IC50", "setting": "HCC-1937; Homo sapiens, HCC1937, 24 h, read-out: IC50, cell proliferation", "result": 14.7, "unit": "µM"}, {"measurement": "tumour growth inhibition", "setting": "[1]; MDA-MB-231 xenograft", "result": 23.58, "unit": "%"}, {"measurement": "tumour volume at the end of the experiment", "setting": "[1]; control 1508 mm^3", "result": 1152, "unit": "mm^3"}, {"measurement": "reduction of the number of colonies", "setting": "MDA-MB-231 [2]; MDA-MB-231, high-dose 1 μM", "result": 70.3, "unit": "%"}, {"measurement": "number of colonies", "setting": "MDA-MB-231 [2]; MDA-MB-231, low-dose 0.3 μM", "result": "decreased significantly"}, {"measurement": "IC50", "setting": "ERRα LBD", "result": 0.681, "unit": "µM"}, {"measurement": "IC50", "setting": "MCF-7 [3]; Homo sapiens, MCF7, 24 h, read-out: IC50, cell proliferation", "result": 15.4, "unit": "µM"}, {"measurement": "suppression of cell proliferation", "setting": "MCF-7 [3]; 24 h", "result": 23.5, "unit": "%"}, {"measurement": "suppression of cell proliferation", "setting": "MCF-7 [3]; 48 h", "result": 37.4, "unit": "%"}, {"measurement": "influence on weight of mice and overt toxicity", "setting": "[4]", "result": "no notably compound-related influences on the weight of mice or any other symptoms of overt toxicity"}, {"measurement": "effect of ERRα knock-down on compound-induced anti-proliferation", "setting": "[5]", "result": "knock-down of ERRα reduced compound 11 induced anti-proliferation"}, {"measurement": "PGC-1α, PDK4, osteopontin and pS2 mRNA expression", "setting": "[6]", "result": "notably reduced"}, {"measurement": "effect on cell invasion", "setting": "MDA-MB-231 [7]; MB-231 cells, low-dose (1 μM)", "result": "weak effect"}, {"measurement": "reduction in cell invasion", "setting": "MDA-MB-231 [7]; MDA-MB-231, high-dose (3 μM)", "result": 50.9, "unit": "%"}, {"measurement": "reduction of the number of colonies", "setting": "MCF-7 [8]", "result": 47.5, "unit": "%"}, {"measurement": "reduction in cell invasion", "setting": "MCF-7 [9]", "result": 31.5, "unit": "%"}, {"measurement": "IC50", "setting": "MDA-MB-231 [10]; Homo sapiens, MDA-MB-231, 24 h, read-out: IC50, cell proliferation", "result": 9.15, "unit": "µM"}, {"measurement": "suppression of cell proliferation", "setting": "MDA-MB-231 [10]; 24 h", "result": 38.9, "unit": "%"}, {"measurement": "suppression of cell proliferation", "setting": "MDA-MB-231 [10]; 48 h", "result": 44.3, "unit": "%"}, {"measurement": "inhibition of breast cancer cells migration", "setting": "[11]; 1 μM", "result": "moderate inhibition"}, {"measurement": "inhibition of breast cancer cells migration", "setting": "[11]; high-dose 3 μM", "result": "much more potently inhibitory effect"}]}
{"compound": "COc1ccc(Oc2ccccc2NS(=O)(=O)c2ccc(N)cc2)cc1", "note": "[compound 12, 4-Amino-N-(2–(4-methoxyphenoxy)phenyl)benzenesulfonamide]", "values": [{"measurement": "IC50", "setting": "ERRα", "result": "> 10", "unit": "µM"}, {"measurement": "IC50, inhibition of ERRα transcriptional activity", "setting": "ERRα; reporter gene assay, HEK 293 T cells, 48 h", "result": "inactive"}]}
{"compound": "Nc1ccc(S(=O)(=O)Nc2ccccc2Oc2ccc(Cl)cc2)cc1", "note": "[compound 13, 4-Amino-N-(2–(4-chlorophenoxy)phenyl)benzenesulfonamide]", "values": [{"measurement": "IC50", "setting": "ERRα", "result": 1.61, "unit": "µM"}]}
{"compound": "Cc1ccc(Oc2ccccc2NS(=O)(=O)c2ccc(N)cc2)cc1", "note": "[compound 14, 4-Amino-N-(2-(p-tolyloxy)phenyl)benzenesulfonamide]", "values": [{"measurement": "IC50", "setting": "ERRα", "result": 1.88, "unit": "µM"}]}
